Assay results reported in ChEMBL document CHEMBL1126273, “Design and synthesis of some substrate analogue inhibitors of phospholipase A2 and investigations by NMR and molecular modeling into the binding interactions in the enzyme-inhibitor complex” (J Med Chem, 1992).

What was measured:
[1] = molecular target: T1, Phospholipase A2, major isoenzyme (Sus scrofa, UniProt P00592); test: In vitro inhibition of porcine pancreatic phospholipase A2 evaluated by monomeric substrate assay
How it was run: (§1)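 The monomeric thioester substrate was used at 5.44 mM, below its CMC of 14 mM. The assay also held 0.2 mM DTNB, 0.25 mM CaCl2 and 0.5 μg/mL porcine pancreatic PLA2 in 10 mM sodium phosphate pH 7.5. Inhibitor or methanol made up 2.5% of the volume. Rates were followed over 16 h at about 22 °C. Inhibition was calculated against solvent controls after subtracting nonenzymic hydrolysis.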

[2] = molecular target: Phospholipase A2, major isoenzyme (Sus scrofa) (UniProt P00592); test: In vitro inhibition of porcine pancreatic phospholipase A2 by Deoxycholate-phospholipid mixed micelle assay at 30 uM
[3] = molecular target: T1, Phospholipase A2, major isoenzyme; test: In vitro inhibition of porcine pancreatic phospholipase A2 evaluated by Deoxycholate-phospholipid mixed micelle assay
How it was run: (§2)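 Porcine pancreatic PLA2 at 0.074 μg/mL, with 2 mM CaCl2, 2.4 mM sodium deoxycholate and 100 μM 1-stearoyl-2-arachidonoyl-L-phosphatidylcholine traced with 22 000 dpm 1-stearoyl-2-[14C]arachidonoyl-PC, in 50 mM Tris-HCl pH 8.2. Inhibitor was added in methanol at 1% of assay volume. After 8 min at 37 °C, released [14C]arachidonic acid was extracted and counted by scintillation, under hopping-kinetics conditions.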

[4] = molecular target: T1, Phospholipase A2, major isoenzyme; test: In vitro inhibition of porcine pancreatic phospholipase A2 evaluated by Deoxycholate-phospholipid mixed micelle assay; not active at the highest concentration tested; how it was run: as §2
[5] = molecular target: T1, Phospholipase A2, major isoenzyme; test: In vitro inhibition of porcine pancreatic phospholipase A2 evaluated by monomeric substrate assay; not active at the highest concentration tested; how it was run: as §1

T1 sequence (P00592 whole entry): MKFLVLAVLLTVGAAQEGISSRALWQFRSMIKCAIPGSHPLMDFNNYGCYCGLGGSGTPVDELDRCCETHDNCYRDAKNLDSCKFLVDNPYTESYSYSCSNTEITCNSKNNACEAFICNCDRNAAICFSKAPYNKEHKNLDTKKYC
Sequence of Phospholipase A2, major isoenzyme (Sus scrofa) (P00592 23-146 limits assumed): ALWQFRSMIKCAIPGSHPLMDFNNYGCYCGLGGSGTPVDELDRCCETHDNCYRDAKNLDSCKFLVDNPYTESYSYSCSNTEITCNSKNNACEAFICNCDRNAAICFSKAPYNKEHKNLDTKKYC

Row | SMILES | IC50 [1] [µM] | IC50 [3] [µM] | IC50 [4] | other results
1 | CCCCCCCCCCCCCCCC(=O)N[C@@H](COP(=O)(O)O)CC(C)C | 10 |  |  | inhibition [2]: 22%
2 | CCCCCCCCCCCCCCCCCCOC[C@H](COP(=O)([O-])OCC[N+](C)(C)C)NC(=O)CCCCCCCCCCCCCCC |  | 15 |  | 
3 | C[N+](C)(C)CCOP(=O)([O-])OCCNC(=O)Cc1ccc2ccccc2c1 | > 1000 |  | Not Active | 
4 | CC(C)C[C@H](COP(=O)([O-])OCC[N+](C)(C)C)NC(=O)Cc1ccc2ccccc2c1 | 160 |  | Not Active | 
5 | CCCCCCCCCCCCCCCC(=O)N[C@@H](COP(=O)([O-])OCC[N+](C)(C)C)CC(C)C | 0.23 | 30 |  | 
6 | CCCCCCCCCCCCCCCC(=O)OCC(COP(=O)(O)OCCO)NC(=O)CCCCCCCCCCCCC (stereo unspecified) | 0.03 | 3.5 |  | 
7 | CCCCCCCCCCCCCCCC(=O)N[C@H](COP(=O)([O-])OCC[N+](C)(C)C)CC(C)C | 4.5 |  | Not Active | 
8 | CCCCCC/C=C/CC(=O)N[C@H](COP(=O)([O-])OCC[N+](C)(C)C)CC(C)C |  |  |  | IC50 [5]: Not Active
9 | CCCCCCCCCCCCCCCC(=O)N[C@@H](COP(=O)(O)OCCO)CC(C)C | 0.03 | 2.6 |  | 
10 | CCCCCCCCCCCC(=O)NCCOP(=O)([O-])OCC[N+](C)(C)C |  |  | Not Active | IC50 [5]: Not Active
11 | CCCCCCCCCCCCCCCC(=O)N[C@@H](COP(=O)(O)O)Cc1ccccc1 | 5 |  |  | inhibition [2]: 42%
12 | C[N+](C)(C)CCOP(=O)([O-])OCCNC(=O)c1ccc2ccccc2c1 |  |  | Not Active | 
13 | CCCCCC/C=C/CC(=O)N[C@@H](COP(=O)([O-])OCC[N+](C)(C)C)CC(C)C | 6 |  |  | 
14 | CCCCCCCCCCCCCCCC(=O)NCCOP(=O)([O-])OCC[N+](C)(C)C | 4 | 300 |  | 
15 | CCCCCCCCCCCCCCCC(=O)N[C@H](C)COP(=O)([O-])OCC[N+](C)(C)C | 1.4 | 189 |  | 
